Key:
Assay type in all cases: cell-based, rat
[1] = test system: thyroid hormone receptor (TR); conditions: 24 well format, 24h, normalized to total protein values
Method in brief: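 GH3.TRE-Luc cells were seeded at 150,000/well in DMEM:F12 with 15 mM HEPES, 10% FBS and Pen/Strep. After 24 h the medium was changed to PCM medium for another 24 h. Cells were then exposed 24 h to ligands in 0.2% DMSO. Luciferase was read from lysed cells and cell number estimated by BCA protein assay. Duplicates per dose, ≥3 experiments.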

[2] = test system: GH3.TRE-Luc cells; test: Cell viability assay, intracellular ATP content; conditions: over the range of concentrations used within the 24 h treatment, presence of 1 nM T3
[3] = test system: thyroid hormone receptor (TR); test: qHTS GH3.TRE-Luc luciferase reporter gene assay, agonist mode; conditions: LOPAC library screen
Method in brief: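 Cells were held 20 h in serum-free assay medium (DMEM:F12 with insulin, ethanolamine, selenite, apotransferrin and BSA), then detached and dispensed in 5 µl/well. After 4–5 h at 37°C, compound or DMSO was pinned in (final DMSO 0.46 or 0.92%) for 24 h. One-Glo was added, 30 min at room temperature, then luminescence read. Data were normalized to 100 nM T3 (100%) and DMSO (0%).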

| Structure (SMILES) | induction of the reporter gene luciferase activity [1] | other results |
| --- | --- | --- |
| C/C(=C\c1ccc(C(=O)O)cc1)c1ccc2c(c1)C(C)(C)CCC2(C)C [TTNPB] | neither the RAR-specific ligand TTNPB nor the LXR-specific ligand T0901317 activated the reporter gene | – |
| N[C@@H](Cc1cc(I)c(Oc2ccc(O)c(I)c2)c(I)c1)C(=O)O [T3, triiodothyronine] | showed the expected induction profiles | – |
| O=c1[nH]cc(F)c(=O)[nH]1 [5-fluorouracil] | – | cytotoxicity [2]: without apparent cytotoxicity |
| NCCCC(=O)O [GABA] | – | response in this assay [3]: did not show any response |
| O=S(=O)(c1ccccc1)N(CC(F)(F)F)c1ccc(C(O)(C(F)(F)F)C(F)(F)F)cc1 [T0901317] | neither the RAR-specific ligand TTNPB nor the LXR-specific ligand T0901317 activated the reporter gene | – |

From article PMC3999704 (Current Chemical Genomics and Translational Medicine, 2014)
